Article PMC3788622 (Journal of Medicinal Chemistry, 2013)
Entries after “also recorded” stand apart in the source; their conditions may differ.

Key:
male C57BL/6J mice [1] = assay: Escalating single dose subcutaneous injections: animal weight and behavior; type: in vivo, mouse; settings: for Weight loss: single sc injection at 1, 3, and 10 mg/kg, observed 9 days
How it was run: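 Male C57BL/6J mice, 8 weeks old, were acclimatised 3 days after arrival. Groups of four received one sc dose of 1, 3 or 10 mg/kg in up to 200 μL 25% DMSO/saline. Doses were set by UV/vis using ε 69 500 M–1·cm–1 near 315 nm. Mice were weighed daily for 9 days, then sacrificed. Humane end point was visible duress or weight loss over 15% of starting weight.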

male C57BL/6J mice [2] = assay: Histopathology after single subcutaneous injection; type: in vivo, mouse; settings: for Organ toxicity by histopathology, overall: single sc dose, any dose level tested (1, 3, 10 mg/kg)
How it was run: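 After the single sc dose (1, 3 or 10 mg/kg, 25% DMSO/saline, 9-day observation), two representative mice per group were fixed in 10% formalin. A veterinary pathologist examined cecum, duodenum, heart, ileum, kidney, liver, lung, pancreas, spleen and stomach, blinded to animal identity.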

male C57BL/6J mice [3] = assay: Serum markers of liver and kidney damage after single subcutaneous injection; type: in vivo, mouse; settings: single sc dose 1, 3, 10 mg/kg; dose stated in the value
How it was run: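 All mice from the single sc dose groups (1, 3, 10 mg/kg in 25% DMSO/saline, n = 4, 9-day observation) were bled retro-orbitally. Serum was obtained by centrifugation at 6000 rpm for 5 min. ALT, AST, total bilirubin, BUN and creatinine were measured externally, blinded to animal identity.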

male C57BL/6J mice [4] = assay: Histopathology after multiple subcutaneous injections; type: in vivo, mouse
[5] = Liver microsomal stability; type: in vitro ADME; settings: 1 mg/mL human liver microsomes, 37 °C, 60 min, with and without NADPH
How it was run: (§1)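 Test compound was incubated with 1 mg/mL human or mouse liver microsomes at 37 °C in 100 mM KH2PO4, 3 mM MgCl2, pH 7.4, with or without 2 mM NADPH. After 60 min, ice-cold methanol was added, samples sat on ice for 10 min or more, then were diluted with water and centrifuged. Analysis was by LC/MS/MS as percent remaining versus time zero, in duplicate.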

[6] = Liver microsomal stability; type: in vitro ADME; settings: 1 mg/mL mouse liver microsomes, 37 °C, 60 min, with and without NADPH
How it was run: as §1

male C57BL/6J mice [7] = assay: Serum markers of liver and kidney damage after multiple subcutaneous injections; type: in vivo, mouse; settings: 1 mg/kg sc every 3 days, three injections
How it was run: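 Male C57BL/6J mice, 8 weeks old, were dosed in groups of three with 1 mg/kg sc every 3 days for three injections and sacrificed 2 days after the last. Weight was recorded on injection days and at the end point. Retro-orbital blood was spun at 6000 rpm for 5 min. Serum ALT, AST, total bilirubin, BUN and creatinine were assayed blinded.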

[8] = Serum levels after subcutaneous injection; type: in vivo, mouse; settings: male C57BL/6J mice, 10 mg/kg sc
[9] = test system: liver tissue of male C57BL/6J mice; assay: Liver uptake of fluorescein-polyamide conjugates; type: in vivo, mouse; settings: 50 nmol (∼3 mg/kg), sacrificed 24 h later
male C57BL/6J mice [10] = assay: Hematological analysis of wild-type mice after six injections; type: in vivo, mouse; settings: six injections sc 1 mg/kg, before treatment vs at sacrifice
How it was run: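 Five healthy male C57BL/6J mice were bled retro-orbitally into K2EDTA tubes for baseline haematology and allowed 1 week to recover. They then received test compound 1 mg/kg sc in 20% DMSO/normal saline every 3 days for six injections. They were bled again 2 days after the final injection and euthanised. Serum and haematology samples were prepared separately; serum ALT, AST, total bilirubin, BUN and creatinine were measured. Data are the mean of five animals ± std.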

RPB1 = RPB1 protein ELISA; type: cell-based; settings: LNCaP cells
How it was run: (§2)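 LNCaP cells were treated with 10 μM test compound for 72 h. Controls were DMSO vehicle and 1 μM doxorubicin for 24 h. RPB1 was measured with an RPB1-specific ELISA kit and total p53 with a pan-p53 ELISA kit, each following the kit instructions, in biological triplicates.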

p53 = p53 protein ELISA; type: cell-based; settings: LNCaP cells
How it was run: as §2

p21, IGFBP3, and GADD45A = assay: Quantitative RT-PCR of p53 responsive genes; type: cell-based; settings: LNCaP cells, 1, 3, 10 μM, 72 h
How it was run: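 LNCaP cells were seeded at 50 000 per well, left to adhere 36–48 h, and treated with 1, 3 or 10 μM test compound for 72 h. Total RNA was extracted on columns and reverse transcribed. p21, IGFBP3 and GADD45A were quantified by SYBR Green real-time PCR relative to β-glucuronidase, in biological replicates.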

LNCaP cells = assay: Alkaline comet assay; type: cell-based; settings: 10 μM, 48 h
How it was run: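 LNCaP cells were seeded at 100 000 per well and left to adhere 36–48 h. They were then exposed to 10 μM test compound for 48 h, with 5 μM doxorubicin for 4 h as the comparator. DNA damage was assessed with a commercial comet kit after gentle harvest in PBS. Slides were imaged by confocal microscopy at 10×, and more than 100 comets were scored per condition as percentage of DNA in the tail.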

[11] = single sc dose 3 mg/kg, 3 mg/kg
[12] = 1 mg/kg sc every 3 days, three injections

For `CC(=O)N[C@@H](CNC(=O)c1cc(NC(=O)c2cc(NC(=O)c3cc(NC(=O)c4nccn4C)cn3C)cn2C)cn1C)CC(=O)Nc1cn(C)c(C(=O)Nc2cc(C(=O)Nc3cc(C(=O)Nc4cc(C(=O)NCCCN(C)CCCNC(=O)c5cccc(C(=O)O)c5)n(C)c4)n(C)c3)n(C)c2)n1` [Polyamide 4, ImPyPyPy-3-(R)^AcHNγ-ImPyPyPy∼NHMe∼IPA], the Behavior and appearance (male C57BL/6J mice [1]; single sc injection, 3 mg/kg) was “hunched posture, loss of mobility, and acute morbidity”, the Behavior and appearance (male C57BL/6J mice [1]; single sc injection, 10 mg/kg) was “hunched posture, loss of mobility, and acute morbidity” and the “Dose tolerated (only tolerated at)” value (male C57BL/6J mice [1]; single sc injection, 1, 3, 10 mg/kg tested) was 1 mg/kg. For the same molecule, the “Kidney lesions by histopathology (in words)” value (male C57BL/6J mice [2]; single sc dose 1 mg/kg) was “Milder tubular regeneration and karyomegaly”, the “Liver lesions by histopathology (in words)” value (male C57BL/6J mice [2]; single sc dose 1 mg/kg) was “Mild hepatocellular necrosis and apoptosis” and the “Spleen lesions by histopathology (in words)” value (male C57BL/6J mice [2]; single sc dose 3 mg/kg) was “Mild lymphoid apoptosis in the white pulp of the spleen”. The “Kidney lesions by histopathology (in words)” value (male C57BL/6J mice [2]; [11]) was “Moderate atypical tubular regeneration (karyomegaly, tubular attenuation, mitotic figures) and/or tubular epithelial necrosis and apoptosis”, the “Liver lesions by histopathology (in words)” value (male C57BL/6J mice [2]; [11]) was “multifocal bridging hepatocellular necrosis and apoptosis” and the “Kidney lesions by histopathology (in words)” value (male C57BL/6J mice [2]; single sc dose 10 mg/kg) was “Moderate atypical tubular regeneration (karyomegaly, tubular attenuation, mitotic figures) and/or tubular epithelial necrosis and apoptosis”. The “Liver lesions by histopathology (in words)” value (male C57BL/6J mice [2]; single sc dose 10 mg/kg) was “multifocal bridging hepatocellular necrosis and apoptosis”, the “Spleen lesions by histopathology (in words)” value (male C57BL/6J mice [2]; single sc dose 10 mg/kg) was “Mild lymphoid apoptosis in the white pulp of the spleen” and the “Elevation of serum markers of liver and kidney damage (in words)” value (shortened to “Elevation”) (male C57BL/6J mice [3]) was “marked and severe elevations of AST, ALT, and total bilirubin at both 3 and 10 mg/kg; also recorded: significantly elevated creatinine and BUN at 10 mg/kg and elevated BUN at 3 mg/kg”. For the same molecule, the “Kidney lesions by histopathology (in words)” value (male C57BL/6J mice [4]; 1 mg/kg sc, two injections) was “hyaline droplet accumulation”, the “Liver lesions by histopathology (in words)” value (male C57BL/6J mice [4]; 1 mg/kg sc, two injections) was “marked hepatocellular necrosis and apoptosis” and the “Percent intact after 1 h incubation” value [5] was “less than 5%”. For the same molecule, the “Percent intact after 1 h incubation” value [6] was “less than 5%”.

In the case of `CN(CCCNC(=O)c1cccc(C(=O)O)c1)CCCNC(=O)c1cc(NC(=O)c2cc(NC(=O)c3cc(NC(=O)c4nc(NC(=O)C[C@@H](N)CNC(=O)c5cc(NC(=O)c6cc(NC(=O)c7cc(NC(=O)c8nccn8C)cn7C)cn6C)cn5C)cn4C)cn3C)cn2C)cn1C` [Polyamide 2, ImPyPyPy-3-(R)^H2Nγ-ImPyPyPy∼NHMe∼IPA], the Weight loss (male C57BL/6J mice [1]) is reported as “significant weight loss only at 10 mg/kg”, the “Kidney lesions by histopathology (in words)” value (male C57BL/6J mice [2]; single sc dose 3 mg/kg) is reported as “Moderate atypical tubular regeneration (karyomegaly, tubular attenuation, mitotic figures) and/or tubular epithelial necrosis and apoptosis” and the “Liver lesions by histopathology (in words)” value (male C57BL/6J mice [2]; single sc dose 3 mg/kg) is reported as “Mild hepatocellular necrosis and apoptosis”. The “Liver lesions by histopathology (in words)” value (male C57BL/6J mice [2]; single sc dose 10 mg/kg) was “diffuse hepatocellular necrosis and apoptosis”, the “Spleen lesions by histopathology (in words)” value (male C57BL/6J mice [2]; single sc dose 10 mg/kg) was “Mild lymphoid apoptosis in the white pulp of the spleen” and the “Elevation” value (male C57BL/6J mice [3]) was “severe elevation of AST, ALT, and total bilirubin at 10 mg/kg and to a lesser extent at 3 mg/kg; also recorded: elevated BUN at 10 mg/kg”. For the same molecule, the “Kidney lesions by histopathology (in words)” value (male C57BL/6J mice [4]; [12]) was “mild variable tubular attenuation, karyomegaly, and epithelial necrosis and apoptosis”, the “Liver lesions by histopathology (in words)” value (male C57BL/6J mice [4]; [12]) was “mild multifocal hepatocellular necrosis and apoptosis” and the “Alteration of liver and kidney serum markers (in words)” value (male C57BL/6J mice [7]) was “elevated AST and ALT”.

With `Cn1cc2cc1C(=O)NCCCC(=O)Nc1cn(C)c(n1)C(=O)Nc1cc(n(C)c1)C(=O)Nc1cc(n(C)c1)C(=O)Nc1cc(n(C)c1)C(=O)NCC[C@@H](N)C(=O)Nc1cn(C)c(n1)C(=O)Nc1cc(n(C)c1)C(=O)Nc1cc(n(C)c1)C(=O)N2` [Polyamide 5] the Weight loss (male C57BL/6J mice [1]) was “did not cause significant weight loss; also recorded: less effect on animal weight than 1”, the “Organ toxicity by histopathology, overall” value (male C57BL/6J mice [2]) was “did affect the kidney and liver” and the “Elevation” value (male C57BL/6J mice [3]) was “caused levels of ALT and AST to increase in a dose-dependent manner”. The “Serum bioavailability after subcutaneous injection” value [8] was “bioavailable”.

With `CC(=O)N[C@@H](CNC(=O)c1cc(NC(=O)c2cc(NC(=O)c3cc(NC(=O)c4nccn4C)cn3C)cn2C)cn1C)CC(=O)Nc1cn(C)c(C(=O)Nc2cc(C(=O)Nc3cc(C(=O)Nc4cc(C(=O)NCCCN(C)CCCNC(=S)Nc5ccc(-c6c7ccc(=O)cc-7oc7cc(O)ccc67)c(C(=O)O)c5)n(C)c4)n(C)c3)n(C)c2)n1` [Polyamide 9] the “Nuclear fluorescence in liver sections” value [9] was “the most intense nuclear fluorescence in liver sections”.

For `CC(=O)N[C@H](CCNC(=O)c1cc(NC(=O)c2cc(NC(=O)c3cc(NC(=O)c4nccn4C)cn3C)cn2C)cn1C)C(=O)Nc1cn(C)c(C(=O)Nc2cc(C(=O)Nc3cc(C(=O)Nc4cc(C(=O)NCCCN(C)CCCNC(=O)c5cccc(C(=O)O)c5)n(C)c4)n(C)c3)n(C)c2)n1` [Polyamide 3, ImPyPyPy-2-(R)^AcHNγ-ImPyPyPy∼NHMe∼IPA], the “Organ toxicity by histopathology, overall” value (male C57BL/6J mice [2]) was “no detectable toxicity”, the “Elevation” value (male C57BL/6J mice [3]) was “no elevation of these markers at the dose levels tested” and the “Histopathologic lesions, overall” value (male C57BL/6J mice [4]; [12]) was “no histopathologic lesions consistent with toxicity”. The “Alteration of liver and kidney serum markers (in words)” value (male C57BL/6J mice [7]) was “no histopathologic lesions consistent with toxicity or alterations in liver and kidney serum markers”, the “Hematologic changes (in words)” value (male C57BL/6J mice [10]) was “No significant hematologic changes” and the RPB1 protein level (RPB1; 10 μM, 72 h) was “reduced RPB1 levels”. The “Cellular level of p53 protein” value (p53; 10 μM, 72 h) was “increased”, the “Transcripts of p53 responsive genes p21, IGFBP3, and GADD45A” value (p21, IGFBP3, and GADD45A) was “induced by 3 in a dose-dependent fashion; also recorded: increased” and the “DNA damage (genomic fragmentation) by comet assay” value (LNCaP cells) was “no increase in genomic fragmentation; also recorded: did not result in increased DNA damage”.

In the case of `COc1cccc2c1C(=O)c1c(O)c3c(c(O)c1C2=O)C[C@@](O)(C(=O)CO)C[C@@H]3O[C@H]1C[C@H](N)[C@H](O)[C@H](C)O1` [doxorubicin, reference compound], the RPB1 protein level (RPB1; 1 μM, 24 h) is reported as “decreases” and the “Cellular level of p53 protein” value (p53; 1 μM, 24 h) is reported as “increases”.

With `CC(=O)N[C@H](CCNC(=O)c1cc(NC(=O)c2cc(NC(=O)c3cc(NC(=O)c4nccn4C)cn3C)cn2C)cn1C)C(=O)Nc1cn(C)c(C(=O)Nc2cc(C(=O)Nc3cc(C(=O)Nc4cc(C(=O)NCCCN(C)CCCNC(=S)Nc5ccc(-c6c7ccc(=O)cc-7oc7cc(O)ccc67)c(C(=O)O)c5)n(C)c4)n(C)c3)n(C)c2)n1` [Polyamide 8] the “Nuclear fluorescence in liver sections” value [9] was “less nuclear fluorescence in liver sections than the other FITC–polyamide conjugates”.
